The source made the active and inactive calls. No cut-off for these calls is given here.
What was measured:
[1] = Cytotoxicity against BALB/c mouse peritoneal cavity cells at 100 ug/mL after 20 hrs by MTT assay; type: cell-based
Summary of the method: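 Peritoneal cells came from male Balb/c mice (18–25 g). They were washed in RPMI and resuspended in RPMI with 10% FBS and antibiotics, with viable cells counted by Trypan blue. Cells at 2 × 10⁵/well were held 30 min at 37 °C, 5% CO₂, exposed to compound for 20 h, then given MTT for 4 h. Formazan was dissolved in DMSO and read at 490 nm. Viability was taken as % of control OD, with ≥5% death counted as cytotoxic.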

Trypanosoma cruzi [2] = test: Trypanocidal activity against Trypanosoma cruzi Y in Swiss albino mouse blood after 24 hrs; type: functional, organism-based
Summary of the method: (§1)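 Blood was drawn by cardiac puncture from Swiss albino mice infected with T. cruzi Y strain at peak parasitaemia (day 7). It was diluted with healthy mouse blood to 2.10⁶ forms/mL. Compounds from DMSO stocks were tested at 100, 250 and 500, in triplicate, at 4 °C. Parasites were counted after 24 h against infected blood with matched DMSO. IC50 was converted to molar pIC50.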

Trypanosoma cruzi [3] = test: Trypanocidal activity against Trypanosoma cruzi Y in Swiss albino mouse blood at 500 ug/mL after 24 hrs; type: functional, organism-based; summary of the method: as §1

Row | Structure (SMILES) | Activity [1] | IC50 (Trypanosoma cruzi [2]; read-out: IC50) | IC50 (Trypanosoma cruzi [2]; read-out: pIC50 (converted)) | IC50 (Trypanosoma cruzi [3]) | pIC50 (Trypanosoma cruzi [3])
1 | COc1ccc(/C(=C\c2cnn(-c3ccccc3)c2)C(=O)N/N=C/c2ccc(Br)cc2)cc1 | 0% | 930 µM | 933 µM |  | 
2 | COc1ccc(/C(=C\c2cnn(-c3ccccc3)c2)C(=O)N/N=C/c2ccc(C#N)cc2)cc1 | 14.35% | 1310 µM | 1320 µM |  | 
3 | N#Cc1ccc(/C=N/NC(=O)/C(=C/c2cnn(-c3ccccc3)c2)c2ccc(C(F)(F)F)cc2)cc1 | 0% | 590 µM | 589 µM |  | 
4 | CN(C)c1ccc(/C=N/NC(=O)/C(=C/c2cnn(-c3ccccc3)c2)c2ccccc2)cc1 | 0% | 200 µM | 200 µM |  | 
5 | O=C(N/N=C/c1ccccc1)/C(=C/c1cnn(-c2ccccc2)c1)c1ccc(Br)cc1 |  |  |  | Not Active | inactive
6 | CN(C)c1ccc(/C=N/NC(=O)/C(=C/c2cnn(-c3ccccc3)c2)c2ccc(Br)cc2)cc1 | 0% | 700 µM | 708 µM |  | 
7 | O=C(N/N=C/c1ccc(Cl)cc1)/C(=C/c1cnn(-c2ccccc2)c1)c1ccccc1 | 0% | 8590 µM | 8510 µM |  | 
8 | CSc1ccc(/C=N/NC(=O)/C(=C/c2cnn(-c3ccccc3)c2)c2ccccc2)cc1 | 22.8% | 440 µM | 437 µM |  | 
9 | O=C(N/N=C/c1ccc([N+](=O)[O-])cc1)/C(=C/c1cnn(-c2ccccc2)c1)c1ccccc1 | 19.4% | 30 µM | 28.2 µM |  | 
10 | O=C(N/N=C/c1ccccc1)/C(=C/c1cnn(-c2ccccc2)c1)c1ccc(F)cc1 | 0% | 7830 µM | 7760 µM |  | 
11 | CN(C)c1ccc(/C=N/NC(=O)/C(=C/c2cnn(-c3ccccc3)c2)c2ccc(O)cc2)cc1 | 12.94% | 1880 µM | 1860 µM |  | 
12 | O=C(N/N=C/c1ccccc1)/C(=C/c1cnn(-c2ccccc2)c1)c1ccccc1 | 4% | 190 µM | 191 µM |  | 
13 | COc1ccc(/C=N/NC(=O)/C(=C/c2cnn(-c3ccccc3)c2)c2ccccc2)cc1 | 0% | 1510 µM | 1510 µM |  | 
14 | NNC(=O)/C(=C/c1cnn(-c2ccccc2)c1)c1ccccc1 | 0% | 2810 µM | 2820 µM |  | 
15 | COc1ccc(/C(=C\c2cnn(-c3ccccc3)c2)C(=O)N/N=C/c2ccc(O)cc2)cc1 | 12.04% | 1420 µM | 1410 µM |  | 
16 | COc1ccc(/C(=C\c2cnn(-c3ccccc3)c2)C(=O)N/N=C/c2ccc([N+](=O)[O-])cc2)cc1 | 11.22% | 980 µM | 977 µM |  | 
17 | O=C(N/N=C/c1ccc(Br)cc1)/C(=C/c1cnn(-c2ccccc2)c1)c1ccccc1 | 14.35% | 1500 µM | 1510 µM |  | 
18 | O=C(N/N=C/c1ccc([N+](=O)[O-])cc1)/C(=C/c1cnn(-c2ccccc2)c1)c1ccc(C(F)(F)F)cc1 | 0% | 750 µM | 741 µM |  | 
19 | N#Cc1ccc(/C=N/NC(=O)/C(=C/c2cnn(-c3ccccc3)c2)c2ccccc2)cc1 | 0% | 1870 µM | 1860 µM |  | 
20 | COc1ccc(/C=N/NC(=O)/C(=C/c2cnn(-c3ccccc3)c2)c2ccc(F)cc2)cc1 | 14.8% | 340 µM | 339 µM |  | 
21 | O=C(N/N=C/c1ccc(F)cc1)/C(=C/c1cnn(-c2ccccc2)c1)c1ccccc1 | 0% | 2440 µM | 2450 µM |  | 
22 | CN(C)c1ccc(/C=N/NC(=O)/C(=C/c2cnn(-c3ccccc3)c2)c2ccc(C(F)(F)F)cc2)cc1 | 23.07% | 920 µM | 912 µM |  | 
23 | O=C(N/N=C/c1ccccc1)/C(=C/c1cnn(-c2ccccc2)c1)c1ccc(O)cc1 | 9.64% | 1360 µM | 1350 µM |  | 
24 | CN(C)c1ccc(/C=N/NC(=O)/C(=C/c2cnn(-c3ccccc3)c2)c2ccc(F)cc2)cc1 | 12.2% | 890 µM | 891 µM |  | 
25 | O=C(N/N=C/c1ccc(O)cc1)/C(=C/c1cnn(-c2ccccc2)c1)c1ccccc1 | 12.32% | 760 µM | 759 µM |  | 
26 | CCOc1ccc(/C=N/NC(=O)/C(=C/c2cnn(-c3ccccc3)c2)c2ccccc2)cc1 | 0% | 380 µM | 380 µM |  | 
27 | N#Cc1ccc(/C=N/NC(=O)/C(=C/c2cnn(-c3ccccc3)c2)c2ccc(F)cc2)cc1 | 0% | 50 µM | 53.7 µM |  | 
28 | O=C(N/N=C/c1ccc(Br)cc1)/C(=C/c1cnn(-c2ccccc2)c1)c1ccc(C(F)(F)F)cc1 | 0% | 620 µM | 617 µM |  | 
